# Results taken from ChEMBL document CHEMBL1145441, “Synthesis and anti-HIV activity of new metabolically stable alkenyldiarylmethane non-nucleoside reverse transcriptase inhibitors incorporating N-methoxy imidoyl halide and 1,2,4-oxadiazole systems” (J Med Chem, 2007).
# Active and inactive are the calls of the source.
# What was measured:
# [1] = Metabolic stability in rat plasma; type: ADME, cell-free
# Summary of the method: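 Hydrolytic stability in rat plasma in vitro, with 1,1-diphenylethylene or benzophenone as internal standard; samples followed by HPLC; half-life reported in minutes as mean ± SD of at least two separate experiments.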
# [2] = molecular target: Human immunodeficiency virus type 1 reverse transcriptase (Human immunodeficiency virus 1, UniProt Q72547); assay: Inhibition of HIV1 recombinant reverse transcriptase
# [3] = system: Human immunodeficiency virus 1; assay: Antiviral activity against HIV1 RF in CEM-SS cells by XTT assay; type: functional, organism-based; conditions: for EC50: Human immunodeficiency virus 1, RF
# Summary of the method: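 HIV-1 RF infection of CEM-SS cells, with protection scored by XTT cytoprotection assay; EC50 defined as 50% effective concentration for inhibiting cytopathicity; means of at least two separate experiments.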
# [4] = system: Human immunodeficiency virus 2; assay: Antiviral activity against HIV2 ROD in MT4 cells by MTT assay; type: functional, organism-based
# Summary of the method: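 HIV-2 strain ROD infection of MT-4 cells; MTT cytoprotection read-out; EC50 is the 50% effective concentration against virus-induced cytopathicity; mean values from at least two separate experiments.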
# [5] = Cytotoxicity against mock-infected MT4 cells; type: cell-based; conditions: human
# Summary of the method: (§1)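 Mock-infected CEM-SS or MT-4 cells; CC50 defined as 50% cytotoxic concentration; means of at least two separate experiments.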
# [6] = Cytotoxicity against mock-infected CEM-SS cells; type: cell-based; conditions: human; summary of the method: as §1
# [7] = system: Human immunodeficiency virus 1; assay: Antiviral activity against HIV1 3B in MT4 cells by MTT assay; type: functional, organism-based; conditions: for EC50: Human immunodeficiency virus 1, 3B
# Summary of the method: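 Cytoprotection read-out by MTT in MT-4 cells infected with HIV-1 strain IIIB; EC50 taken as the concentration giving 50% inhibition of viral cytopathicity; means of at least two separate experiments.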
half-life [1] [h],IC50 [2] [µM],SMILES,EC50 [3] [µM],Activity [4],CC50 [5] [µM],CC50 [6] [µM],EC50 [7] [µM],Activity [3],Activity [7]
0.0217,0.02,COC(=O)CCC/C=C(\c1cc(C)c(OC)c(C(=O)OC)c1)c1cc(C)c2oc(=O)n(C)c2c1,0.02,inactive,16.9,5.1,,,
2.6,0.85,CO/N=C(\Br)CCC/C=C(\c1cc(C)c(OC)c(/C(Br)=N/OC)c1)c1cc(C)c2oc(=O)n(C)c2c1,,inactive,13.3,2.1,6.3,inactive,
0.153,0.55,CO/N=C(\F)c1cc(/C(=C\CCCC(=O)OC)c2cc(C)c3oc(=O)n(C)c3c2)cc(C)c1OC,0.5,inactive,21,3.9,0.29,,
,> 100,CONC(=O)CCC/C=C(\c1cc(C)c(OC)c(C(=O)NOC)c1)c1cc(C)c2oc(=O)n(C)c2c1,,inactive,18.4,5.4,,inactive,inactive
0.0127,1,COC(=O)CCCC=C(c1cc(C)c(OC)c(C(=O)OC)c1)c1cc(C)c(OC)c(C(=O)OC)c1,0.25,inactive,6.1,6,,,
,> 100,CONC(=O)c1cc(/C(=C\CCCC(=O)OC(C)(C)C)c2cc(C)c3oc(=O)n(C)c3c2)cc(C)c1OC,,inactive,16.8,5.2,,inactive,inactive
82.8,0.6,CO/N=C(\Cl)CCC/C=C(\c1cc(C)c(OC)c(/C(Cl)=N/OC)c1)c1cc(C)c2oc(=O)n(C)c2c1,,inactive,3.9,1.3,,inactive,
60.7,0.67,CO/N=C(\F)c1cc(/C(=C\CCCc2nc(C)no2)c2cc(C)c3oc(=O)n(C)c3c2)cc(C)c1OC,0.7,inactive,12.4,2.9,0.24,,
